Measured values collected from several papers.
Compare with care: the assays were run in different laboratories.
Target: Acetylcholinesterase (ACHE, Homo sapiens, UniProt P22303)
Effect on: enzyme activity
Mode: inhibitor

| Structure (SMILES) | test | conditions | IC50 |
| --- | --- | --- | --- |
| CC(=O)O[C@H]1C[C@@H]2CC[C@@H]3[C@H](CC[C@@]4(C)[C@H]3C[C@H]([N+]3(C)CCCCC3)[C@@H]4OC(C)=O)[C@@]2(C)C[C@@H]1N1CCCCC1 |  |  | 16500 nM |
| CN1CCN(CCCCOc2ccc3occc(=O)c3c2)CC1 | Ellman | pH 7.4 | 6430 nM |
| C=CCn1c2cc(OC(=O)CCCCN3CCN(Cc4ccc(C)cc4)CC3)ccc2c2ccnc(C)c21 | Ellman |  | 12.6 nM |
| Cc1ccc(S(=O)(=O)n2cc(Br)c(=O)[nH]c2=O)cc1 | Ellman |  | 88 nM |
| C[C@@H]1CCCN1CCCCOc1ccc2occc(=O)c2c1 | Ellman | pH 7.4 | 8620 nM |
| O=C(CN1C2=NCCN2c2ccccc21)c1ccc(-c2ccccc2)cc1 |  |  | 19500 nM |
| CNC(=O)Oc1cccc2ccccc12 | Ellman |  | 2780 nM |
| C=CCn1c2cc(OC(=O)CCCCN3CCN(Cc4cccc(C(F)(F)F)c4)CC3)ccc2c2ccnc(C)c21 | Ellman |  | 748 nM |
| CCOP(=O)(OCC)Oc1ccc2c(C)c(Cl)c(=O)oc2c1 | Ellman |  | 111 nM |
| O=C(NCCCNc1c2c(nc3ccccc13)CCCC2)c1ccccc1O | Ellman |  | 1020 nM |
| C#CCNc1nc(NCCCCC2CCN(Cc3ccccc3)CC2)c(C#N)c(-c2ccccc2)c1C#N | Ellman |  | 6 nM |
| C=CCn1c2cc(OC(=O)CCCCN3CCN(Cc4ccccc4)CC3)ccc2c2ccnc(C)c21 | Ellman |  | 58.8 nM |
| CCC(CC)CSc1ccccc1OC(=O)NC | Ellman |  | 5130 nM |
| C#CCNc1nc(NCCCCC2CCN(Cc3ccccc3)CC2)c(C#N)cc1C#N | Ellman |  | 2.9 nM |
| Cc1cc(O)nc(O)n1 | Ellman |  | 191 nM |
| c1cc(CN2CCCCC2)cc(OCCCNc2nc3ccccc3s2)c1 |  |  | 22600 nM |
| O=c1[nH]cc(Br)c(=O)[nH]1 | Ellman |  | 151 nM |
| C=CCn1c2cc(OC(=O)CCCN3CCN(Cc4ccccc4)CC3)ccc2c2ccnc(C)c21 | Ellman |  | 49.7 nM |
| CCOP(=S)(OCC)O/N=C(\C#N)c1ccccc1 |  |  | 22600 nM |
| C=CCn1c2cc(OC(=O)CCCCN3CCN(Cc4cccc(F)c4)CC3)ccc2c2ccnc(C)c21 | Ellman |  | 106 nM |
| C#CCN(C)c1nc(NCCCC2CCN(Cc3ccccc3)CC2)c(C#N)cc1C#N | Ellman |  | 26.3 nM |
| C=CCn1c2cc(OC(=O)CCCCCN3CCN(Cc4ccccc4)CC3)ccc2c2ccnc(C)c21 | Ellman |  | 157 nM |
| CNC(=O)Oc1cccc2c1OC(C)(C)O2 | Ellman |  | 182 nM |
